In ChEMBL document CHEMBL2176901, “Pyrrolo[3,4-h]quinolinones a new class of photochemotherapeutic agents” (Bioorg Med Chem, 2011):
Active and inactive are the calls of the source. No cut-off for these calls is given here.

Tests used:
[1] = Drug uptake in cytoplasm of human NCTC-2544 cells at 10 uM after 2 hrs by fluorescence microphotography; type: ADME, cell-based; conditions: nctc-2544, 2 h
Procedure, shortened: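 NCTC-2544 cells attached in Petri dishes, given compound at 10 μM for 2 h, washed with HBSS. Then 30 min with Rhodamine 123 (mitochondria), LysoTracker RED, CellMask Orange (plasma membrane) or ER-Tracker. Blue compound fluorescence overlaid on probe images by video-confocal microscopy.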

Nucleic Acid [2] = assay: Binding affinity to salmon testes DNA at drug/DNA ratio of 0.03 by linear dichroism analysis; type: nucleic-acid assay; conditions: Salmonidae
Procedure, shortened: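 Flow linear dichroism in 10 mM phosphate buffer pH 7.2. Samples oriented in a rotating cylindrical cuvette (0.14 cm path, 800 rpm) at several drug/DNA ratios.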

Jurkat [3] = assay: Cell cycle arrest in UV-A irradiated human Jurkat cells assessed as accumulation at Sub G1 phase at 10 uM after 24 hrs by propidium iodide based flow cytometry (reference value: 0.1 %); type: functional
Procedure, shortened: (§1)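 Exponentially growing Jurkat cells (5×10^5) irradiated with UV-A (365 nm lamp, 2.5 J/cm²) in presence of compound. After 24 h: fixed in ice-cold 70% ethanol, lysed with RNAse A, stained with PI (10 µg/ml), analysed by flow cytometry. Phases calculated on living cells; subG1 is hypodiploid DNA peak.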

Nucleic Acid [4] = assay: Induction of photo-induced Escherichia coli pBR322 DNA damage at drug:DNA ratio of 3:1 by agarose gel electrophoresis in presence of endonuclease III
Nucleic Acid [5] = assay: Induction of photo-induced supercoiled Escherichia coli pBR322 DNA at drug:DNA ratio of 1:3 by agarose gel electrophoresis in presence of glutathione; type: nucleic-acid assay
Procedure, shortened: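 Supercoiled pBR322 (100 ng) in 10 mM phosphate buffer pH 7.2 irradiated with UV-A (3.75 J/cm²) at [DNA]/[drug] 1/3, with additives, under nitrogen or in deuterated buffer as stated. Aliquots then incubated at 37 °C with Fpg or Endo III. Run on 1% agarose in TAE, 80 V for 2 h, stained with ethidium bromide; Form I/II fractions from band densitometry.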

MCF7 [6] = assay: Phototoxicity in 2.5 J/cm'2 UV-A irradiated human MCF7 cells assessed as cell viability after 72 hrs by MTT assay in presence of radical scavenger DABCO; type: functional, cell-based
Procedure, shortened: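 MCF-7 cells given compound plus scavenger in HBSS, 30 min at 37 °C, then UV-A (2.5 J/cm², 365 nm lamp). Medium replaced; viability by MTT after 72 h. Means ± SEM of at least three independent experiments.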

Jurkat [7] = assay: Phototoxicity in 2.5 J/cm'2 UV-A irradiated human Jurkat cells after 72 hrs by MTT assay; type: functional, cell-based; conditions: light or radiation study
Procedure, shortened: (§2)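 HL-60 and Jurkat (8×10³/well, RPMI-1640) and MCF-7, LoVo, NCTC-2544 (5×10³/well; DMEM or Ham's F12) preincubated 18 h at 37 °C, 5% CO₂. Compound in DMSO diluted in HBSS pH 7.2, 30 min at 37 °C, then UV-A at 2.5 or 3.75 J/cm². Medium replaced, 72 h incubation, MTT read-out. IC50 as mean ± SEM of three experiments.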

Jurkat [8] = assay: Cell cycle arrest in UV-A irradiated human Jurkat cells assessed as accumulation at Sub G1 phase at 5 uM after 24 hrs by propidium iodide based flow cytometry (reference value: 0.1 %); type: functional; procedure, shortened: as §1
Jurkat [9] = assay: Induction of apoptosis in 3.75 J/cm'2 UV-A irradiated human Jurkat cells assessed as necrotic cells at 5 uM after 24 hrs by Annexin-V-FITC and propidium iodide based flow cytometry (reference value: 4.2 %); type: functional
MCF7 [10] = assay: Phototoxicity in 2.5 J/cm'2 UV-A irradiated human MCF7 cells after 72 hrs by MTT assay; type: functional, cell-based; conditions: MCF7, light or radiation study; procedure, shortened: as §2

- Drug uptake [1]: Active
- Activity (Nucleic Acid [2]): inactive
- Activity (Nucleic Acid [5]): inactive
Structure (SMILES): CCOC(=O)c1c2c(c(C)n1C)-c1c(cc(S(=O)(=O)c3ccccc3)c(=O)n1C)CC2
- Activity (Jurkat [3]): 43%
- Activity (Nucleic Acid [4]): Active
- Activity (MCF7 [6]): inactive
- IC50 (Jurkat [7]): 1.2 µM
- Activity (Jurkat [8]): 10.5%
- Activity (Jurkat [9]): 4.5%
- IC50 (MCF7 [10]): 1.7 µM
